Sampled rows, rich in hits. Any-hit rate of the full collection: about 0.19%.
KDM4C inh – blocks human GASC-1 (KDM4C) demethylase activity. Q9H3R0. GST-KDM4C 2-372, H3K9me3 peptide, LANCE TR-FRET. inhibition, % at 12.5 µM. 96,000 tested, 0.15% active. AID 720574;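 active means mean replicate inhibition above about 25%, with at least 55% of replicates also reaching it, limit read from the data, passing the limit was not always enough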
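Material: N-terminal GST-fused human GASC-1 (KDM4C) fragment, residues 2-372. Input: 10 nM enzyme. Incubation: enzyme reaction 30 min, then detection 60 min, both room temperature. Doses: one test concentration per compound. Read-out basis: inhibition from TR-FRET ratio decrease. Detection: LANCE TR-FRET, excitation 340 nm, emissions 618 and 671 nm.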
IDH1 mut inh – blocks human IDH1 R132H reductase activity; O75874; 70,000 tested, 0.18% active; AID 624101; inhibition, % at 10 µM; diaphorase/resazurin fluorescence, 60 min; in the data active means inhibition above about 34%
Each line names hits and unclear results; the compound was inactive in the other large screens.

CCCN1CCc2cc(O)cc3c2[C@H]1Cc1ccc(O)c(O)c1-3	IDH1 mut inh 44.4 (no result: KDM4C inh)
COC(=O)[C@@H]1[C@@H](CO)[C@@H]2Cn3c(ccc(-c4ccccc4F)c3=O)[C@H]1N2CC1CCCC1	none (no result: IDH1 mut inh)
CN1CCc2cc(O)cc3c2[C@H]1Cc1ccc(O)c(O)c1-3	none (no result: KDM4C inh)
